Test results as given in ChEMBL document CHEMBL2169822, “Discovery and optimization of 1,3,4-trisubstituted-pyrazolone derivatives as novel, potent, and nonsteroidal farnesoid X receptor (FXR) selective antagonists” (J Med Chem, 2012).
Activity calls are given as the source filed them. No cut-off for these calls is given here.

Assays:
[1] = target: T1, Progesterone receptor (Homo sapiens) (UniProt P06401); test: Antagonist activity at recombinant PR LBD expressed in HEK293T cells co-expressing GAL4 DBD assessed as inhibition of progesterone-induced transactivation at 20 uM by luciferase reporter gene assay; format: functional, cell-based; conditions: HEK-293T
T1 sequence (whole entry): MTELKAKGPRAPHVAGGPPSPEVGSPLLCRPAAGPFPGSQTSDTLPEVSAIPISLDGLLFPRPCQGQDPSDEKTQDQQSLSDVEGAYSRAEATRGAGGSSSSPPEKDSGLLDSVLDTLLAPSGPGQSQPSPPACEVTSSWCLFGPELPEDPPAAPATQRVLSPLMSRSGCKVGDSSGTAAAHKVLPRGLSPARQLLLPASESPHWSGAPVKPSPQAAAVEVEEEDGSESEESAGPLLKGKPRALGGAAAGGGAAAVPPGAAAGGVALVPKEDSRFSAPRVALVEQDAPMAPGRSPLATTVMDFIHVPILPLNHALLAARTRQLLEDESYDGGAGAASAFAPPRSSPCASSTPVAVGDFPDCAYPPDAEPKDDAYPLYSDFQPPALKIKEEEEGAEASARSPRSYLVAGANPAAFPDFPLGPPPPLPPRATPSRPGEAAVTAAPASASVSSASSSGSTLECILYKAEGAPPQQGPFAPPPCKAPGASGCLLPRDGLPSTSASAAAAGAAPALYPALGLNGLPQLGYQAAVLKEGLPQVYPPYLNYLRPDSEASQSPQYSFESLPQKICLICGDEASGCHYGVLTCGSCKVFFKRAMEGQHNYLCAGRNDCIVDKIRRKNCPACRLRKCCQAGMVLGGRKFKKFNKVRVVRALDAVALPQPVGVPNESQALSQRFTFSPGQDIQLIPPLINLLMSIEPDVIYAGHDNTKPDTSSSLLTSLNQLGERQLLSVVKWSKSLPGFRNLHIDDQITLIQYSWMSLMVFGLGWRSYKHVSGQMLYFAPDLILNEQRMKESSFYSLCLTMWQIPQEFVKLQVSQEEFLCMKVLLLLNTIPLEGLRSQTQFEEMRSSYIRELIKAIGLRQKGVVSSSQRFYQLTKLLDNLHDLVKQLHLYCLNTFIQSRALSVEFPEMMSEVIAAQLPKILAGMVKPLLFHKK
Outline: (§1)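 One-hybrid assay in HEK293T cells cotransfected with a Gal4 DBD–NR-LBD fusion (RXRα, LXRα, GR, PR, PPARδ or PPARγ) plus UAS-TK-Luc reporter. Compound was 20 μM, given alone or with agonist: 9cRA 0.1 μM (RXRα), TO901317 0.5 μM (LXRα), dexamethasone 50 nM (GR), progesterone 100 nM (PR), GW1516 10 μM (PPARδ), rosiglitazone 10 μM (PPARγ). Luciferase read-out; three independent experiments.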

Mus musculus = test: Reduction of hepatic cholesterol level in cholesterol-fed C57BL/6 mouse administered orally after 10 days; format: functional, organism-based
Outline: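 Male C57BL/6 mice, 8–12 weeks old, were randomized into five groups of nine. Control mice had ground chow; the other groups had chow with 2% cholesterol. Compound (50 or 100 mg/kg) or reference (100 mg/kg) was suspended in 0.5% CMC-Na and given by oral gavage; control and vehicle mice got 0.5% CMC-Na. Serum and hepatic triglyceride and total cholesterol were measured.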

[2] = target: T1, Progesterone receptor (Homo sapiens); test: Agonist activity at recombinant PR-LBD expressed in HEK293T cells co-expressing GAL4 DBD at 20 uM by transactivation assay; format: functional, cell-based; conditions: HEK-293T; outline: as §1
[3] = Binding affinity to FXRalphaLBD assessed as fluorescence quenching after 1 hr
Outline: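 Untagged FXRαLBD (His-tag removed with thrombin; Ni-NTA and ion exchange purified), 1 μM, was incubated with varied compound concentrations for 1 h at 4 °C. Tryptophan fluorescence was read at 25 °C: excitation 280 nm, emission 300–400 nm, 5 nm slits. KD was fitted from quenching.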

[4] = target: T2, Glucocorticoid receptor (Homo sapiens) (UniProt P04150); test: Antagonist activity at recombinant GR LBD expressed in HEK293T cells co-expressing GAL4 DBD assessed as inhibition of dexamethasone-induced transactivation at 20 uM by luciferase reporter gene assay; format: functional, cell-based; conditions: HEK-293T; outline: as §1
T2 sequence (whole entry): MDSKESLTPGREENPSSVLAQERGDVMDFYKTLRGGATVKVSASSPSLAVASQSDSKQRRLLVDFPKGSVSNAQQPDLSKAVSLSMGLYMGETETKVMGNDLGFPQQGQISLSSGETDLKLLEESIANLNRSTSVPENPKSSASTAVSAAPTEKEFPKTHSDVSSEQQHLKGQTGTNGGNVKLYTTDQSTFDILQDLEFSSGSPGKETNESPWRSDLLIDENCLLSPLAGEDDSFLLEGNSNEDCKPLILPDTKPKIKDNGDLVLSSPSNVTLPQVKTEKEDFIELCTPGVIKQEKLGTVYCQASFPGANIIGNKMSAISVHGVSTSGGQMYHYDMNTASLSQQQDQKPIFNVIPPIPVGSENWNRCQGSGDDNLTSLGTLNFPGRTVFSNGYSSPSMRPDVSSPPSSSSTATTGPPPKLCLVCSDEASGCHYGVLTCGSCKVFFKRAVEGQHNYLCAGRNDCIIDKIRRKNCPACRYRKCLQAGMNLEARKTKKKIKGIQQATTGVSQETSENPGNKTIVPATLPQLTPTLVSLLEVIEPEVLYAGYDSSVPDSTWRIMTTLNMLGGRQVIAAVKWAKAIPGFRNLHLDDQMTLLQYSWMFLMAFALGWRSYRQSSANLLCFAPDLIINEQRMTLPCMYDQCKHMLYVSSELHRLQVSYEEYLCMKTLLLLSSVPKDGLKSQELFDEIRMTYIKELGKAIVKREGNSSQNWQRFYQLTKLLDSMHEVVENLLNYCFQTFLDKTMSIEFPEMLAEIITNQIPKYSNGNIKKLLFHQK

[5] = target: T3, Oxysterols receptor LXR-alpha (Homo sapiens) (UniProt Q13133); test: Antagonist activity at recombinant LXRalpha LBD expressed in HEK293T cells co-expressing GAL4 DBD assessed as inhibition of TO901317-induced transactivation at 20 uM by luciferase reporter gene assay; format: functional, cell-based; conditions: HEK-293T; outline: as §1
T3 sequence (whole entry): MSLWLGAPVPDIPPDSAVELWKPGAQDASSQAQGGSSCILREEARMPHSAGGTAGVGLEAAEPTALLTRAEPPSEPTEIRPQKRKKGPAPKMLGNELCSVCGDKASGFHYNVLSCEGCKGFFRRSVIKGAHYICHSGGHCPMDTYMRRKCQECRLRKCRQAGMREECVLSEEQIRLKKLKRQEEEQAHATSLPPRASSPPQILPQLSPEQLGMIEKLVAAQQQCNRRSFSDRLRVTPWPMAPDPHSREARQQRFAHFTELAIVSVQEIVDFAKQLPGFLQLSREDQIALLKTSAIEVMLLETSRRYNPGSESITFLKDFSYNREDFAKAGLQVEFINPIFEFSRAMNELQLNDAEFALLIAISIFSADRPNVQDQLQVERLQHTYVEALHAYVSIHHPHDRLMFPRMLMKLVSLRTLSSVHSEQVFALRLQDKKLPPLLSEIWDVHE

- inhibition [1]: inactive
- Activity [2]: inactive
- Activity [3]: Dose-dependent effect
- Kd [3]: 23.1 µM
- inhibition [4]: inactive
- inhibition [5]: inactive
SMILES: COc1cc(/C=C2\C(=O)N(c3cccc([N+](=O)[O-])c3)N=C2c2ccccc2)ccc1O
- Activity (Mus musculus): Dose-dependent effect
